A word on the IC50: it is the concentration that gives 50% inhibition.

Active and inactive are the calls of the source. The rule behind the calls is not given here.

In ChEMBL document CHEMBL1137404, “Enzyme specific activation of benzoquinone ansamycin prodrugs using HuCC49DeltaCH2-beta-galactosidase conjugates” (J Med Chem, 2006) one finds IC50 and Activity data, which are given here for three molecules.

Assay [1] concerns LS174T. Nature of the assay: Cytotoxicity against human LS174T cells by MTS assay. The class given is functional, cell-based. An outline of the steps:
(§1)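 LS174T cells (2,000−5,000/well) grown 24 h, then given 1 h with PBS, enzyme-only staining buffer or antibody-enzyme conjugate (2 units) and washed three to five times. Compound added at 0−25 μM for 72 h.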

Assay [2] relates to LS174T. The experiment in a line: Cytotoxicity against human LS174T cells in presence of HuCC49deltaCH2-beta galactosidase conjugate by MTS assay. It is filed as functional, cell-based. An outline of the steps: as §1
Assay [3] deals with LS174T. Nature of the assay: Induction of Hsp90-mediated AKT degradation in human LS174T cells after 1 hr in presence of HuCC49deltaCH2-beta galactosidase conjugate by Western blotting. The class given is functional. The gist of the method: (§2)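 LS174T cells at 50−70% confluence given 1 h with free β-galactosidase or antibody-enzyme conjugate in PBS with 2% FBS, washed, then exposed 24 h to 2 or 10 μM compound. Lysates (30 μg) run on 10% SDS-PAGE and blotted for AKT and β-actin by ECL. AKT expressed as Akt:β-actin ratio relative to control (100%).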
(A western blot detects proteins with antibodies after separation by electrophoresis.)

Assay [4] deals with LS174T. Nature of the assay: Induction of Hsp90-mediated AKT degradation in human LS174T cells in absence of HuCC49deltaCH2-beta galactosidase by Western blotting at 2 uM. It is filed as functional. The gist of the method:
as §2

Assay [5] concerns LS174T. The experiment in a line: Induction of Hsp90-mediated AKT degradation in human LS174T cells in presence of HuCC49deltaCH2-beta galactosidase conjugate by Western blotting at 2 uM. It is filed as functional. An outline of the steps: as §2
In assay [6] the test system is LS174T. The experiment in a line: Induction of Hsp90-mediated AKT degradation in human LS174T cells in presence of HuCC49deltaCH2-beta galactosidase conjugate by Western blotting at 10 uM. The class given is functional. An outline of the steps:
as §2

Assay [7] concerns LS174T. The experiment in a line: Induction of Hsp90-mediated AKT degradation in human LS174T cells in absence of HuCC49deltaCH2-beta galactosidase by Western blotting at 10 uM. The class given is functional. The gist of the method:
as §2

`CO[C@H]1/C=C\C=C(/C)C(=O)NC2=CC(=O)C(NCCO[C@@H]3O[C@H](CO)[C@H](O)[C@H](O)[C@H]3O)=C(C[C@@H](C)C[C@H](OC)[C@H](O)[C@@H](C)/C=C(\C)[C@@H]1OC(N)=O)C2=O`: the values for the IC50 in the assay on LS174T [1] and with LS174T [2] were > 25 µM and 1.12 µM, respectively. In the assay with LS174T [3], the Activity came to 70%. The result in the assay on LS174T [4] was inactive.

Regarding `COC1=C2C[C@@H](C)C[C@H](OC)[C@H](O)[C@@H](C)/C=C(\C)[C@H](OC(N)=O)[C@@H](OC)/C=C\C=C(/C)C(=O)NC(=CC1=O)C2=O` [GELDANAMYCIN], the IC50 with LS174T [1] came out at 0.45 µM.

In the case of `CO[C@H]1/C=C\C=C(/C)C(=O)NC2=CC(=O)C(N)=C(C[C@@H](C)C[C@H](OC)[C@H](O)[C@@H](C)/C=C(\C)[C@@H]1OC(N)=O)C2=O`, the Activity with LS174T [5], in the assay on LS174T [4], in the assay with LS174T [6] and with LS174T [7] was 70% in each case.
